# The entries come from a sample that favours hits as a whole.
# FGF22 binding: shifts melting point of recombinant human FGF22. 340,000 tested, 1.5% active. Q9HCT0. AID 651658. recombinant FGF22 thermal shift, SYPRO orange fluorescence; percent of sucrose octasulfate shift, DMSO zero. activity (Tm shift, normalised), % at 9.99 µM;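 active = mean Tm shift, scaled 0 neutral to 100 positive control, at about 1.3% or above, every replicate too, limit read from the data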
# PDI turbidity: inhibitors of human protein disulfide isomerase | 350,000 tested, 0.052% active | P07237 | PDI insulin aggregation turbidity, A650, 90 min | inhibition, % at 10 µM;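 active = mean inhibition across replicates of 30% or more, whatever share of single replicates reach that level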
# ERp5 inh: blocks human ERp5 reductase activity on insulin; 350,000 tested, 0.05% active; AID 651711; ERp5 insulin aggregation, absorbance 650 nm, 90 min; inhibition, % at 9.99 µM;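 active = mean replicate inhibition above about 25%, with every replicate also reaching it, limit read from the data, passing the limit was not always enough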
# S100A4 MyoIIA: inhibitors of human S100A4 binding to myosin IIA peptide | P26447 | S100A4/TAMRA-MyoIIA peptide fluorescence polarization | inhibition, % at 10.7 µM | 360,000 tested, 0.14% active | AID 652163;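 active = mean inhibition of at least 70% across replicates, with every replicate also reaching that level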
#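 Material: S100A4 monomer protein / Buffer or medium: 50 mM HEPES pH 7.2, 10 mM CaCl2, 100 mM KCl / Times: 5 min incubation before reading / Benchmarks: neutral control DMSO, positive control TFP / Reagent: labelled myosin peptide probe, 5 nM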
# ERAP1 HTS inh: blocks human ERAP1 aminopeptidase activity | Q9NZ08 | inhibition, % at 10.7 µM | recombinant ERAP1, Leu-AMC fluorescence, 60 min | 340,000 tested, 0.15% active;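 active = mean replicate inhibition of at least 30%, or all replicates individually reaching that 30% level; inactive = mean below 30% and not every replicate reaching it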
# Target sequence (Q9NZ08 whole entry, looked up): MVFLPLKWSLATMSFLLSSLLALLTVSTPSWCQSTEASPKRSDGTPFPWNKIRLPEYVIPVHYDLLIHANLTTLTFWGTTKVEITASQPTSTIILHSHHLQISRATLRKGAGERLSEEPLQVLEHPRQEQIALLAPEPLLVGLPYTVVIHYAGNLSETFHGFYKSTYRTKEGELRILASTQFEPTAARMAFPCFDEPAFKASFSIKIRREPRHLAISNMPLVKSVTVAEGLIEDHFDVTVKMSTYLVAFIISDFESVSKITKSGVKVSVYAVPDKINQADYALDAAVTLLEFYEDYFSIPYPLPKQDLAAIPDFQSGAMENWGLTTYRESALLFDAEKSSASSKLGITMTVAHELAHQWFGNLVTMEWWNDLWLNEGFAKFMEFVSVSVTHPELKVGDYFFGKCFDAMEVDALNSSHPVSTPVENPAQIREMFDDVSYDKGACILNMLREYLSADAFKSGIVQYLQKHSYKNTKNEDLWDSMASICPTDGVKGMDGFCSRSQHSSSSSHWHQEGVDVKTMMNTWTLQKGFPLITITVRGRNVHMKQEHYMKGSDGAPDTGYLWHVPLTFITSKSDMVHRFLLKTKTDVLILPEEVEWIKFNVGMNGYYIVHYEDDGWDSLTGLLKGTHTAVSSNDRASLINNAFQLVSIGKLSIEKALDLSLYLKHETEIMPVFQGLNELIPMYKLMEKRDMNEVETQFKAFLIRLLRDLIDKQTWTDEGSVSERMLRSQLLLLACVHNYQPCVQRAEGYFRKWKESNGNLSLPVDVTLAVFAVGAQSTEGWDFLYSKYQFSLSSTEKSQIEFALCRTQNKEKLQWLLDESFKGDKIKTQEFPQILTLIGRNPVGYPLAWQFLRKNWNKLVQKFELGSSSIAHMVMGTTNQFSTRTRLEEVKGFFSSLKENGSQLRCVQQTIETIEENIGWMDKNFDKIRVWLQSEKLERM
# Numbers stand for hits; - = inactive; . = no result given.
SMILES,FGF22 binding,PDI turbidity,ERp5 inh,S100A4 MyoIIA,ERAP1 HTS inh
CCCCCc1ccc(-c2cn(CCCOCc3ccccc3)nn2)cc1,4.2,-,-,-,-
Cc1c(C(=O)NCc2ccc(S(N)(=O)=O)cc2)oc2ccc(Cl)cc12,-,-,-,-,-
O=C(NN=Cc1ccc([N+](=O)[O-])cc1)c1ccncc1,43.9,-,-,-,-
Cc1cc(Cl)ccc1OCC(=O)OCC(=O)N(CC(C)C)c1c(N)n(Cc2ccccc2)c(=O)[nH]c1=O,-,-,-,-,-
Cc1cccc(N2CC(=O)N(c3cccc(C)c3)CC2=O)c1,.,-,.,.,.
COc1ccc(NC(=O)Nc2ccc3c(c2)C(=O)N([C@H](C)CO)C[C@H](C)[C@@H](CN(C)C(=O)C2CCCCC2)OCCCC[C@H](C)O3)cc1,-,.,30,-,-
O=C(CCC1CCCN(C(=O)c2ccc3c(c2)OCO3)C1)NCc1ccc(F)c(F)c1 (configuration not stated),43,-,-,-,-
O=C1CN(C(=O)COC(=O)c2cc(S(=O)(=O)N3CCOCC3)ccc2Cl)c2ccccc2N1,43,-,-,-,-
NC(=O)[C@@H]1[C@H]2C(=O)O[C@H](c3ccccc3)[C@H](c3ccccc3)N2[C@H](c2ccccc2OCCO)[C@@]12C(=O)Nc1ccc(C#CCCO)cc12,-,.,-,-,-
CO[C@@]1(NC(=O)CSCC#N)C(=O)N2C(C(=O)O)=C(CSc3nnnn3C)CS[C@@H]21,1.5,-,-,-,-
O=C(O)C1CN(C(=O)c2cccc(Br)c2)C1,.,-,-,-,-
Cc1ccn2c(NC3CCCCC3)c(C)nc2c1,.,-,.,.,.
Cc1ccccc1NC(=O)Cc1nc(COC(=O)CSc2ccc(F)cc2)cs1,-,-,-,-,-
COc1ccc(-c2csc(NC(=O)C3CCN(C(=O)c4ccc(F)cc4)CC3)n2)cc1OC,-,-,29.0,-,-
CC(C)NC(=O)N(C)C[C@@H]1Oc2ccc(NC(=O)CCCN(C)C)cc2C(=O)N([C@@H](C)CO)C[C@@H]1C,-,.,-,-,-
NC(=O)C(=O)N/N=C/c1c[nH]c2ccc(Br)cc12,-,-,-,-,-
CCOc1ccccc1CNC(CC)CO (configuration not stated),43,-,-,-,-
C[C@H](CO)N1C[C@H](C)[C@H](CN(C)Cc2ccncc2)Oc2c(NC(=O)C3CC3)cccc2C1=O,-,.,-,125.6,-
CC(C)OC(=O)CC(=O)CSc1nc2c(c(-c3cccs3)c1C#N)CCC2,43.9,-,-,-,-
C[C@H]1CCCCO[C@H](CN(C)Cc2ccc(C(F)(F)F)cc2)[C@@H](C)CN([C@@H](C)CO)C(=O)c2cc(NC(=O)Nc3ccc4c(c3)OCO4)ccc2O1,-,.,-,153,-
COc1cc(NC(=O)Cc2ccc(F)cc2)cc(OC)c1OC,-,-,-,-,-
CC(C)(C)[S@@](=O)N1Cc2cc(C(=O)NCc3ccncc3)nc(-c3cccc(-c4ccncc4)c3)c2[C@H]1CCO,-,.,-,-,-
C/C=C/c1ccc2c(c1)O[C@@H](CN(C)S(C)(=O)=O)[C@H](C)CN([C@@H](C)CO)S2(=O)=O,-,.,68,-,-
COc1ccc(Cl)cc1C(=O)NNC(=O)CCNC(C)=O,-,-,-,-,-
O=C(COC(=O)c1ccc(F)c(S(=O)(=O)N2CCOCC2)c1)Nc1ccc2c(c1)OCO2,-,-,-,-,-
SMILES,FGF22 binding,PDI turbidity,ERp5 inh,S100A4 MyoIIA,ERAP1 HTS inh
COC(=O)C1=C(C)NC(=O)/C1=C\c1cc(C)n(-c2cc(C)cc(C)c2)c1C,.,-,.,.,.
C[C@H]1CN([C@@H](C)CO)C(=O)c2cc(NC(=O)CCC(F)(F)F)ccc2O[C@@H]1CN(C)S(=O)(=O)c1cn(C)cn1,-,.,-,98,-
CCN1CCN(CC(=O)c2cc(Cl)ccc2Cl)CC1,43.2,-,-,-,-
COc1ccc(-c2ccc3c(c2)[C@H]2[C@H](CCN2S(=O)(=O)c2ccccc2C)[C@@H](CO)N3)cc1,-,.,-,-,-
Fc1ccc(F)c(NC(=S)NCCc2ccccc2)c1,.,-,-,-,-
CC(C)(C)C(=O)N1N=C(c2ccc(NS(C)(=O)=O)cc2)CC1c1cccs1 (configuration not stated),43.2,-,-,-,-
CN1C(=O)c2cc(NC(=O)C3CCCCC3)ccc2OC[C@H]2O[C@@H](CC(=O)NCC3CCCCC3)CC[C@H]21,.,.,-,-,-
Cc1n[nH]c(=O)nc1NCc1ccccc1,.,-,.,.,.
O=c1c2ccccc2c(/C=N/c2n[nH]c(CCCO)n2)c(O)n1-c1ccccc1Cl,43.0,-,-,-,-
Cc1cc2cc(CNS(=O)(=O)c3ccc4ccccc4c3)ccc2n1C,-,.,-,-,-
CCOc1ccc(/C=N/N(C)c2ccccc2)cc1OC,.,-,.,.,.
O=C1NC[C@@H](CCCCN2C[C@H](Cc3ccccc3)N(CCC3CCCCC3)C(=O)C2=O)N(CCc2ccccc2)C1=O,-,.,-,-,.
Cc1[nH][nH]c(=O)c1C(c1ccc(-c2ccc(F)cc2)o1)c1c(C)[nH][nH]c1=O,43.0,-,-,-,-
O=C(Nc1ccccc1)C1C(c2ccccc2)C1(Cl)Cl (configuration not stated),-,-,-,-,-
CC1CN(C(=O)c2cc3c(=O)n4ccccc4nc3n2C)CC(C)O1 (configuration not stated),-,-,-,-,38
O=C(C[C@H]1CC[C@@H](NC(=O)Nc2ccccc2F)[C@H](CO)O1)NCc1ccc(-c2ccccc2)cc1,-,.,-,-,-
CCC[C@@H](CN1CCC[C@H]1CN1C(N)=NC[C@H]1CC(C)C)N1C[C@@H]([C@H](C)CC)N(CCCC2CCCC2)C1=N,-,-,26.9,-,-
CCC[N+]1(CC#CC2(O)CCCCC2)CCOCC1,-,-,-,-,85
COc1ccc(-c2coc3cc(OC4OC(CO)C(O)C(O)C4O)ccc3c2=O)cc1 (configuration not stated),-,-,-,-,-
Cc1nc(C(F)(F)F)c(C(=O)N/N=C(\N)c2cccnc2)s1,43,-,-,-,-
CC(=O)OC[C@H]1O[C@@H](n2ncc(=O)[nH]c2=O)[C@H](OC(C)=O)[C@@H]1OC(C)=O,.,-,.,-,.
CCOc1ccc(N(C(C)C(=O)Nc2cccnc2)S(C)(=O)=O)cc1 (configuration not stated),43,-,-,-,-
Cc1ccc(C(=O)Nc2nnc(CC(=O)N/N=C/c3ccncc3)s2)cc1,44,-,-,-,-
COc1ccc(NC(=O)Nc2ccc3c(c2)C(=O)N([C@H](C)CO)C[C@H](C)[C@H](CN(C)C)O3)cc1,-,.,-,-,-
C[C@H](CO)N1C[C@H](C)[C@H](CN(C)C(=O)Nc2ccc(C(F)(F)F)cc2)Oc2c(NC(=O)c3ccc(-c4nccs4)cc3)cccc2C1=O,-,.,-,-,-
SMILES,FGF22 binding,PDI turbidity,ERp5 inh,S100A4 MyoIIA,ERAP1 HTS inh
COc1ccc(C#Cc2ccc([C@H]3[C@H]4CN(C(=O)Nc5ccccc5)CCCCN4[C@H]3CO)cc2)cc1,-,.,-,119,-
CC(=O)c1cccc(CN2CCN(C(C)C)C(CCO)C2)c1 (configuration not stated),44,-,-,-,-
C/C(=N/NC(=O)c1cc(-c2ccc(Br)s2)[nH]n1)c1ccco1,1.4,-,-,-,-
COc1ccc(OC2C(=O)N(c3cc(C)ccc3C)C2c2ccc(OC)c(OC)c2)cc1 (configuration not stated),.,-,.,.,.
CC(c1ccccc1)C1OCC(C[N+]2(C)CCCCC2)O1 (configuration not stated),-,-,-,-,-
Cc1ccc(NC(=O)N2CCC(O)(c3ccc(Cl)cc3)CC2)cc1,.,-,.,.,.
